Sampled rows, rich in hits. Any-hit rate of the full collection: about 3.5%.
ERAP1 inh – blocks human ERAP1 aminopeptidase activity. Q9NZ08. recombinant ERAP1, Leu-AMC fluorescence, 60 min. inhibition, % at 10.7 µM. 340,000 compounds, 0.15% hits. AID 652197;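 active = mean replicate inhibition of at least 30%, or all replicates individually reaching that 30% level; inactive = mean below 30% and not every replicate reaching it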;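 note: 0% = neutral control wells and 100% = L-leucinethiol positive control wells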
PGC1a acetyl inh – lowers PGC1a acetylation signal in U2OS cells | 350,000 compounds, 0.17% hits | AlphaScreen anti-acetyl-lysine; with virally co-expressed GCN5 acetyltransferase | inhibition, % at 15.6 µM;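 active = every replicate shows inhibition of at least 40%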;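 note: 0% = neutral control wells and 100% = positive control wells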
rRNA inh HTS – selective bacterial rRNA inhibition in E. coli. E. coli WT GFP vs humanized-ribosome RFP mutants, fluorescence, 24 h; active compounds read low; DMSO median 0, no signal -100. AID 720706. GFP signal change (wild-type ribosome), % (test concentration not listed). 350,000 compounds, 1.6% hits;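 active = significant combined selectivity score with lowered wild-type GFP, culture density cut under 30%, mutant RFP and density less affected; inactive = any of these conditions unmet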
Env fusion inh – inhibitors of HIV Env-mediated cell fusion; AID 651610; inhibition, % at 12.3 µM; HeLa-JRFL Env/CEM21 cell fusion, luciferase; 360,000 compounds, 1.1% hits;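 active = mean replicate inhibition score of at least 50 and every replicate individually at or above 50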;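 note: 0% = plate neutral controls and 100% = maraviroc near 300 nM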
Cneo AK release – Cryptococcus neoformans lysis via adenylate kinase release | C. neoformans lysis, adenylate kinase release luminescence, 4 h; normalised: neutral wells 0, clomiphene wells 100 | lysis activity, % at 15 µM | 360,000 compounds, 0.2% hits;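 active = mean lysis activity across replicates of at least 80%, whatever share of replicates individually reach that level; inactive = mean lysis activity below 80%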
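Schedule: static 4 h at 37 °C with compound, 1 h detection; system: C. neoformans cells; benchmarks: Clomiphene as positive control; buffer or medium: fresh YPD medium; measure: luminescence rise reflecting yeast cell lysis; measured by: luminescent adenylate kinase detection reagent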
FGF22 binding – binders of recombinant human FGF22 by thermal shift | activity (Tm shift, normalised), % at 9.99 µM | Q9HCT0 | SYPRO orange fluorescence; percent of sucrose octasulfate shift, DMSO zero | 340,000 compounds, 1.5% hits;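 active = mean Tm shift, scaled 0 neutral to 100 positive control, at about 1.3% or above, every replicate too, limit read from the data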
Target sequence (Q9HCT0 whole entry, looked up): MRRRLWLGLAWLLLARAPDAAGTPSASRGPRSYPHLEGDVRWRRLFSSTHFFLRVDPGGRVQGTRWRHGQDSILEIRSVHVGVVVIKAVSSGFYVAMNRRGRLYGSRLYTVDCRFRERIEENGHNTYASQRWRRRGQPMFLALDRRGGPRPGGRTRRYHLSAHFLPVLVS
* = called active by the depositor; . = no result shown; [ ] = another dose, or the depositor's remark.

SMILES | ERAP1 inh | PGC1a acetyl inh | rRNA inh HTS | Env fusion inh | Cneo AK release | FGF22 binding
CCc1cc(CNC(=O)CC2C(=O)NCCN2Cc2c(F)cccc2Cl)on1 (stereo not given) | -2 | -8 | 15 | 7 | 1 | 0
Cc1nc([N+](=O)[O-])cn1-c1ccc(N)cc1 | 5 | 6 | 1 | 16 | 0 | 0
CO[C@@H]1CN(C)C(=O)c2cc(NC(=O)C3CC3)ccc2OC[C@H](C)N(C(=O)C2CCCCC2)C[C@H]1C | 4 | -10 | 3 | . | -6 | 0
C[C@H]1CN([C@@H](C)CO)C(=O)c2cc(-c3ccncc3)cnc2O[C@@H]1CN(C)C(=O)Nc1ccc2c(c1)OCO2 | 5 | -7 | 3 | -12[16.7 µM] | 0 | 0
COc1cc(CN2CCCC(C(=O)c3ccc4c5c(cccc35)CC4)C2)cc(OC)c1O (stereo not given) | -5 | 1 | 31 | 56* | . | -1
CC1OC2CC(=O)OC2C2=C1C(=O)c1c(O)cccc1C2=O (stereo not given) | 21 | 78* | . | . | -5 | -1
COCC(C)NCc1ccc(OC)c(Br)c1 (stereo not given) | -2 | -2 | 22 | -2 | . | 0
COc1ccc2c(c1)CC/C(=C\C=C\c1ccccc1)C2=O | . | -5 | . | -12 | -3 | .
Cc1ccc([N+](=O)[O-])cc1NC(=O)C1CCCC1 | -4 | . | 6 | -3 | -1 | 0
Cc1nc(N2CCN(c3ccccc3)CC2)nc2c1C(=O)CC(c1ccccc1)C2 (stereo not given) | . | -2 | . | 64* | 1 | .
COc1cccc(OCc2ccc(C(=O)NCC3CCCO3)cc2)c1 (stereo not given) | . | . | . | 11 | . | .
CCOC(=O)c1sc(NC(=O)Nc2ccccc2F)nc1C | . | -3 | . | -248 | -20 | .
CNc1ccccc1C(C)(C)c1cc(-c2ccc(F)cc2)no1 | . | 4 | . | 66* | . | .
C[C@@H]1CN([C@H](C)CO)C(=O)c2cc(/C=C/c3ccccc3)cnc2O[C@@H]1CN(C)S(C)(=O)=O | -1 | -3 | -1 | -7[16.7 µM] | 87* | 0
O=C(NC1CCCCC1c1ccccc1)c1ccccc1 (stereo not given) | -1 | . | -10 | -21 | . | 44*
COc1ccccc1/C=N/NC(=O)c1sc(C)nc1C | 5 | 13 | 14 | -1 | 1 | 0
C=C[C@@H]1c2cc(C)ccc2N(S(=O)(=O)c2ccc(C)cc2)[C@H](c2ccccc2C(F)(F)F)C1(C#N)C#N | -2 | . | 5 | 56* | 1 | 0
O=C(OCCNC(=O)c1ccc2ccccc2n1)c1ccc(F)cc1 | . | -1 | . | 3 | -3 | .
COc1ccc(CNC(=O)C[C@H]2CC[C@H]3[C@@H](COc4ccc(NC(=O)C5CC5)cc4C(=O)N3C)O2)cc1 | 0 | -2 | 0 | -4[16.7 µM] | 91* | 0
C[C@@H]1CN([C@H](C)CO)C(=O)Cc2cc(NC(=O)Nc3ccc4c(c3)OCO4)ccc2O[C@@H]1CN(C)Cc1ccc2c(c1)OCO2 | 1 | 3 | -17 | 1[16.7 µM] | 3 | 0
CC(=O)NCCCC(=O)NN1C(=S)N(Cc2ccccc2)C(=O)C1CC(=O)Nc1cccc(C)c1 (stereo not given) | -4 | 5 | -22* | 4 | . | 0
NNc1ccccc1C(F)(F)F | 0 | . | 24 | -10 | . | 43*
CCOC(=O)c1c(S(=O)(=O)NCC(=O)NCc2ccccc2)c(C)n(C)c1C | 0 | 7 | -3 | -2 | 0 | 0
CC(Nc1cc(C)cc(C)c1)=[N+](C)CCNS(=O)(=O)c1ccc(Cl)cc1 | 10 | . | 12 | 61* | 0 | 0
CCOc1cc(/C=N/Nc2cccc(C(=O)O)c2)ccc1OC(=O)c1ccccc1 | -5 | -4 | -14 | 65* | . | 0
SMILES | ERAP1 inh | PGC1a acetyl inh | rRNA inh HTS | Env fusion inh | Cneo AK release | FGF22 binding
Cc1ccc(S(=O)(=O)N(C)C)cc1NS(=O)(=O)c1ccc(Cl)s1 | 0 | . | -45* | . | 0 | 0
CCCCn1c(SCC(N)=O)nc2sc3c(c2c1=O)CCC3 | 0 | 8 | 5 | 15 | 0 | 0
COC(=O)N(NC(=O)C(O)(CCC(C)C)CCC(C)C)c1ccccc1 | 3 | . | 7 | 3 | 7 | 0
O=P(/C(=N/O)Sc1ccccc1)(N1CCOCC1)N1CCOCC1 | . | . | . | -18 | -8 | .
O=C(NNC1=Nc2ccccc2SC1)c1ccc(Cl)cc1 | 0 | 15 | . | 61* | 4 | 0
C[C@H]1CN([C@@H](C)CO)C(=O)c2cc(NC(=O)Nc3ccc(C(F)(F)F)cc3)ccc2O[C@@H]1CN(C)Cc1ccccc1 | 0 | 5 | 1 | -3[16.7 µM] | -4 | 27*
COC(=O)c1ccc(C)c(NC(=O)Cc2ccc([N+](=O)[O-])cc2)c1 | 6 | . | 1 | 13 | . | 0
Cc1nn(-c2cc(C(F)(F)F)ccc2Cl)c2nc(C(Cl)(Cl)Cl)[nH]c(=O)c12 | . | 3 | -15* | -7 | . | 0
CCOc1ccccc1C(=O)NC(C(=O)OCC(=O)NNC(=O)c1cccs1)C(C)C (stereo not given) | -4 | . | 0 | -2 | 1 | 0
CCOc1ccc(NC(=O)c2ccc(Cn3nc(C)cc3C)o2)cc1 | -1 | . | -9 | 4 | 0 | 0
CCN=c1scc(C)n1/N=C/c1cc(Br)c(O)c(Br)c1 | 1 | 1 | -22 | 3 | . | 43*
Cc1noc(C)c1NC(=O)Nc1ccc2c(c1)C(=O)N([C@H](C)CO)C[C@H](C)[C@@H](CN(C)S(C)(=O)=O)O2 | -2 | -5 | 0 | -4 | -2 | 0
CCOc1ccccc1OCC(=O)Nc1ccc2[nH]c(=O)[nH]c2c1 | -2 | . | -7 | 42 | 0 | 0
S=C(Nc1ccccc1Cl)N(Cc1ccccc1)Cc1cccnc1 | -2 | . | -31 | 1 | . | 0
NC(=O)c1sc2nc3c(c(-c4ccco4)c2c1N)CCCC3 | 3 | 17 | 2 | 57* | -1 | 0
COc1cccc(/C=C/C(=O)OCC(=O)N2c3ccccc3CC2C)c1 (stereo not given) | -5 | 7 | -18* | 12 | -1 | .
C[C@@H]1CN([C@H](C)CO)S(=O)(=O)c2ccc(C#Cc3ccc(F)cc3)cc2O[C@H]1CN(C)C(=O)NC1CCCC1 | -5 | 23 | -3 | 21[16.7 µM] | 82* | 0
Cc1nnc(NC(=O)CSc2nnc(C)n2-c2ccc(F)cc2)s1 | . | . | 16 | -6 | -1 | 0
O=C(NNC(=O)c1ccc(Cl)cc1Cl)c1csc(-c2cccnc2)n1 | 0 | . | 1 | -1 | -8 | 0
C[C@H](CO)N1C[C@H](C)[C@@H](CN(C)C(=O)Nc2cccc(C(F)(F)F)c2)OCc2ccccc2-c2ccccc2C1=O | 1 | -22 | 2 | 58*[16.7 µM] | 46 | 0
CS(=O)(=O)N1CCCC(C(=O)NCc2ccccn2)C1 (stereo not given) | -4 | 47* | 12 | . | -1 | 0
O=C(/C=C/c1cccs1)Nc1cccc(NC(=O)/C=C/c2cccs2)n1 | 0 | -12 | -7 | -18 | -22 | 0

Compound activity: PubChem BioAssay, Broad Institute
